≈ marks a conversion by molar mass, not a printed value.
Assays:
Format in all cases: functional
Escherichia coli [1] = assay: Antimicrobial activity against Escherichia coli isolate J53 harboring p3A containing beta-lactamase OXA-48 located within transposon Tn1999 by Etest method
Method in brief: (§1)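 β-Lactam MICs read with Etest strips. Strains are E. coli J53 recipient and J53 transconjugants carrying OXA-48-positive plasmids recovered from clinical enterobacterial isolates.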

Escherichia coli [2] = assay: Antimicrobial activity against Escherichia coli isolate J53 harboring p5A containing beta-lactamase OXA-48 located within transposon Tn1999 by Etest method; method in brief: as §1
Escherichia coli [3] = assay: Antimicrobial activity against Escherichia coli isolate A expressing beta-lactamase OXA-48 and TEM-150 by Etest method
Escherichia coli [4] = assay: Antimicrobial activity against Escherichia coli isolate J53 harboring pBEL containing beta-lactamase OXA-48 located within transposon Tn1999.2 by Etest method; method in brief: as §1
Escherichia coli [5] = assay: Antimicrobial activity against Escherichia coli isolate J53 harboring pBb containing beta-lactamase OXA-48 located within transposon Tn1999.2 by Etest method; method in brief: as §1
Escherichia coli [6] = assay: Antimicrobial activity against Escherichia coli isolate J53 harboring p6A containing beta-lactamase OXA-48 located within transposon Tn1999 by Etest method; method in brief: as §1
Klebsiella pneumoniae [7] = assay: Antimicrobial activity against Klebsiella pneumoniae isolate KpI-1 expressing beta-lactamase OXA-48 and CTX-M-15 by Etest method
Escherichia coli [8] = assay: Antimicrobial activity against Escherichia coli isolate J53 harboring p4A containing beta-lactamase OXA-48 located within transposon Tn1999 by Etest method; method in brief: as §1
Klebsiella pneumoniae [9] = assay: Antimicrobial activity against Klebsiella pneumoniae isolate Kp7A expressing beta-lactamase OXA-48 by Etest method
Method in brief: (§2)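 MICs of β-lactams read from Etest strips. The test organisms are carbapenem-resistant, OXA-48-positive clinical Enterobacteriaceae isolates recovered from Turkey, Lebanon, Egypt, France and Belgium.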

Providencia rettgeri = assay: Antimicrobial activity against Providencia rettgeri isolate expressing beta-lactamase OXA-48 and TEM-101 by Etest method
Enterobacter cloacae [10] = assay: Antimicrobial activity against Enterobacter cloacae isolate 1 expressing beta-lactamase OXA-48 and SHV-5 by Etest method
Citrobacter freundii = assay: Antimicrobial activity against Citrobacter freundii isolate expressing beta-lactamase OXA-48 by Etest method
Escherichia coli [11] = assay: Antimicrobial activity against Escherichia coli isolate J53 harboring pL containing beta-lactamase OXA-48 located within transposon Tn1999.2 by Etest method; method in brief: as §1
Klebsiella pneumoniae [12] = assay: Antimicrobial activity against Klebsiella pneumoniae isolate Kp5A expressing beta-lactamase OXA-48 and SHV-5 by Etest method
Klebsiella pneumoniae [13] = assay: Antimicrobial activity against Klebsiella pneumoniae isolate Kp11978 expressing beta-lactamase OXA-48, SHV-2a and TEM-1 by Etest method
Escherichia coli [14] = assay: Antimicrobial activity against Escherichia coli isolate J53 harboring pEnc2 containing beta-lactamase OXA-48 located within transposon Tn1999 by Etest method; method in brief: as §1
Escherichia coli [15] = assay: Antimicrobial activity against Escherichia coli isolate TOP10 harboring pBIC containing beta-lactamase OXA-48 located within transposon Tn1999.2 by Etest method
Method in brief: (§3)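 β-Lactam MICs read with Etest strips. Strains are E. coli TOP10 host and TOP10 transformants made with plasmid DNA extract when conjugation failed. Transformants were selected on LB agar with ticarcillin 50 μg/ml.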

Escherichia coli [16] = assay: Antimicrobial activity against Escherichia coli isolate J53 harboring pI-1 containing beta-lactamase OXA-48 located within transposon Tn1999.2 by Etest method; method in brief: as §1
Klebsiella pneumoniae [17] = assay: Antimicrobial activity against Klebsiella pneumoniae isolate KpI-2 expressing beta-lactamase OXA-48 and CTX-M-15 by Etest method
Escherichia coli [18] = assay: Antimicrobial activity against Escherichia coli isolate J53 harboring pCF containing beta-lactamase OXA-48 located within transposon Tn1999 by Etest method; method in brief: as §1
Klebsiella pneumoniae [19] = assay: Antimicrobial activity against Klebsiella pneumoniae isolate Kp4A expressing beta-lactamase OXA-48 and CTX-M-15 by Etest method
Klebsiella pneumoniae [20] = assay: Antimicrobial activity against Klebsiella pneumoniae isolate KpBEL expressing beta-lactamase OXA-48 by Etest method; method in brief: as §2
Klebsiella pneumoniae [21] = assay: Antimicrobial activity against Klebsiella pneumoniae isolate KpE expressing beta-lactamase OXA-48 and CTX-M-15 by Etest method
Klebsiella pneumoniae [22] = assay: Antimicrobial activity against Klebsiella pneumoniae isolate KpL expressing beta-lactamase OXA-48 by Etest method
Escherichia coli [23] = assay: Antimicrobial activity against Escherichia coli isolate J53 harboring pI-2 containing beta-lactamase OXA-48 located within transposon Tn1999.2 by Etest method; method in brief: as §1
Escherichia coli [24] = assay: Antimicrobial activity against Escherichia coli isolate J53 harboring pEnc1 containing beta-lactamase OXA-48 located within transposon Tn1999 by Etest method; method in brief: as §1
Enterobacter cloacae [25] = assay: Antimicrobial activity against Enterobacter cloacae isolate 2 expressing beta-lactamase OXA-48 and SHV-5 by Etest method
Escherichia coli [26] = assay: Antimicrobial activity against Escherichia coli isolate J53 harboring p7A containing beta-lactamase OXA-48 located within transposon Tn1999 by Etest method; method in brief: as §1
Escherichia coli [27] = assay: Antimicrobial activity against Escherichia coli isolate J53 harboring pA-1 containing beta-lactamase OXA-48 located within transposon Tn1999 by Etest method; method in brief: as §1
Escherichia coli [28] = assay: Antimicrobial activity against Escherichia coli isolate J53 harboring pEcA containing beta-lactamase OXA-48 located within transposon Tn1999.2 by Etest method; method in brief: as §1
Klebsiella pneumoniae [29] = assay: Antimicrobial activity against Klebsiella pneumoniae isolate KpB expressing OXA-48 and CTX-M-15 by Etest method
Klebsiella pneumoniae [30] = assay: Antimicrobial activity against Klebsiella pneumoniae isolate Kp3A expressing beta-lactamase OXA-48 by Etest method; method in brief: as §2
Klebsiella pneumoniae [31] = assay: Antimicrobial activity against Klebsiella pneumoniae isolate Kp6A expressing beta-lactamase OXA-48 and TEM-150 by Etest method
Escherichia coli [32] = assay: Antimicrobial activity against Escherichia coli isolate J53 harboring pE containing beta-lactamase OXA-48 located within transposon Tn1999.2 by Etest method; method in brief: as §1
Klebsiella pneumoniae [33] = assay: Antimicrobial activity against Klebsiella pneumoniae isolate KpBIC expressing beta-lactamase OXA-48 by Etest method; method in brief: as §2
Escherichia coli [34] = assay: Antimicrobial activity against Escherichia coli isolate TOP10 harboring pPR containing beta-lactamase and TEM-101 by Etest method; method in brief: as §3
Escherichia coli [35] = assay: Antimicrobial activity against Escherichia coli isolate TOP10 by Etest method; method in brief: as §3
Escherichia coli [36] = assay: Antimicrobial activity against Escherichia coli isolate J53 by Etest method; method in brief: as §1

SMILES | MIC (Escherichia coli [1]) [µg/mL] | MIC (Escherichia coli [2]) [µg/mL] | MIC (Escherichia coli [4]) [µg/mL] | MIC (Escherichia coli [5]) [µg/mL] | MIC (Escherichia coli [6]) [µg/mL] | MIC (Escherichia coli [8]) [µg/mL] | MIC (Klebsiella pneumoniae [9]) [µg/mL] | MIC (Escherichia coli [11]) [µg/mL] | MIC (Escherichia coli [14]) [µg/mL] | MIC (Escherichia coli [15]) [µg/mL] | MIC (Escherichia coli [16]) [µg/mL] | MIC (Escherichia coli [18]) [µg/mL] | MIC (Klebsiella pneumoniae [20]) [µg/mL] | MIC (Klebsiella pneumoniae [22]) [µg/mL] | MIC (Escherichia coli [23]) [µg/mL] | MIC (Escherichia coli [26]) [µg/mL] | MIC (Escherichia coli [28]) [µg/mL] | MIC (Klebsiella pneumoniae [30]) [µg/mL] | MIC (Escherichia coli [32]) [µg/mL] | MIC (Klebsiella pneumoniae [33]) [µg/mL] | other results
C[C@@H](O)[C@H]1C(=O)N2C(C(=O)O)=C(SCCNC=N)C[C@H]12 [IMIPENEM ANHYDROUS] | 0.75 (≈ 2.51 µM) | 0.38 (≈ 1.27 µM) | 0.75 (≈ 2.51 µM) | 0.5 (≈ 1.67 µM) | 0.38 (≈ 1.27 µM) | 0.38 (≈ 1.27 µM) | > 32 | 4 (≈ 13.4 µM) | 0.75 (≈ 2.51 µM) | 0.5 (≈ 1.67 µM) | 0.5 (≈ 1.67 µM) | 0.75 (≈ 2.51 µM) | 0.75 (≈ 2.51 µM) | > 16 | 0.5 (≈ 1.67 µM) | 0.75 (≈ 2.51 µM) | 0.75 (≈ 2.51 µM) | > 32 | 2 (≈ 6.68 µM) | 0.5 (≈ 1.67 µM) | MIC (Escherichia coli [3]): 24 µg/mL (≈ 80.2 µM); MIC (Klebsiella pneumoniae [7]): 24 µg/mL (≈ 80.2 µM); MIC (Providencia rettgeri): > 32 µg/mL; MIC (Enterobacter cloacae [10]): 0.5 µg/mL (≈ 1.67 µM); MIC (Citrobacter freundii): > 32 µg/mL; MIC (Klebsiella pneumoniae [12]): > 32 µg/mL; MIC (Klebsiella pneumoniae [13]): 64 µg/mL (≈ 214 µM); MIC (Klebsiella pneumoniae [17]): 24 µg/mL (≈ 80.2 µM); MIC (Klebsiella pneumoniae [19]): > 32 µg/mL; MIC (Klebsiella pneumoniae [21]): 2 µg/mL (≈ 6.68 µM); MIC (Escherichia coli [24]): 0.5 µg/mL (≈ 1.67 µM); MIC (Enterobacter cloacae [25]): 0.75 µg/mL (≈ 2.51 µM); MIC (Escherichia coli [27]): 2 µg/mL (≈ 6.68 µM); MIC (Klebsiella pneumoniae [29]): 16 µg/mL (≈ 53.4 µM); MIC (Klebsiella pneumoniae [31]): > 32 µg/mL
C[C@H]1[C@H](NC(=O)/C(=N\OC(C)(C)C(=O)O)c2csc(N)n2)C(=O)N1S(=O)(=O)O [AZTREONAM] | 0.06 (≈ 0.138 µM) | 0.06 (≈ 0.138 µM) | 0.06 (≈ 0.138 µM) | < 0.12 | 0.06 (≈ 0.138 µM) | 0.06 (≈ 0.138 µM) | 0.06 (≈ 0.138 µM) | 0.06 (≈ 0.138 µM) | 0.06 (≈ 0.138 µM) | – | 0.06 (≈ 0.138 µM) | 0.06 (≈ 0.138 µM) | 0.06 (≈ 0.138 µM) | 0.06 (≈ 0.138 µM) | 0.06 (≈ 0.138 µM) | 0.06 (≈ 0.138 µM) | 0.06 (≈ 0.138 µM) | 0.06 (≈ 0.138 µM) | 0.06 (≈ 0.138 µM) | 0.06 (≈ 0.138 µM) | MIC (Escherichia coli [34]): 0.06 µg/mL (≈ 0.138 µM); MIC (Escherichia coli [24]): 0.06 µg/mL (≈ 0.138 µM)
C[C@@H](O)[C@H]1C(=O)N2C(C(=O)O)=C(S[C@@H]3CN[C@H](C(=O)N(C)C)C3)[C@H](C)[C@H]12 [MEROPENEM] | 0.12 (≈ 0.313 µM) | 0.094 (≈ 0.245 µM) | 0.5 (≈ 1.3 µM) | 0.12 (≈ 0.313 µM) | 0.094 (≈ 0.245 µM) | 0.094 (≈ 0.245 µM) | > 32 | 0.19 (≈ 0.495 µM) | 0.12 (≈ 0.313 µM) | 0.5 (≈ 1.3 µM) | 0.094 (≈ 0.245 µM) | 0.12 (≈ 0.313 µM) | 0.5 (≈ 1.3 µM) | – | 0.094 (≈ 0.245 µM) | 0.12 (≈ 0.313 µM) | 0.19 (≈ 0.495 µM) | > 32 | 2 (≈ 5.22 µM) | 0.5 (≈ 1.3 µM) | MIC (Escherichia coli [35]): 0.06 µg/mL (≈ 0.156 µM); MIC (Escherichia coli [3]): 24 µg/mL (≈ 62.6 µM); MIC (Escherichia coli [34]): 0.25 µg/mL (≈ 0.652 µM); MIC (Providencia rettgeri): > 32 µg/mL; MIC (Enterobacter cloacae [10]): 0.5 µg/mL (≈ 1.3 µM); MIC (Citrobacter freundii): > 32 µg/mL; MIC (Klebsiella pneumoniae [12]): > 32 µg/mL; MIC (Klebsiella pneumoniae [13]): 64 µg/mL (≈ 167 µM); MIC (Klebsiella pneumoniae [19]): > 32 µg/mL; MIC (Klebsiella pneumoniae [21]): 2 µg/mL (≈ 5.22 µM); MIC (Escherichia coli [24]): 0.094 µg/mL (≈ 0.245 µM); MIC (Enterobacter cloacae [25]): 0.75 µg/mL (≈ 1.96 µM); MIC (Escherichia coli [27]): 0.25 µg/mL (≈ 0.652 µM); MIC (Escherichia coli [36]): 0.06 µg/mL (≈ 0.156 µM); MIC (Klebsiella pneumoniae [29]): 32 µg/mL (≈ 83.4 µM); MIC (Klebsiella pneumoniae [31]): > 32 µg/mL
CO/N=C(\C(=O)N[C@@H]1C(=O)N2C(C(=O)[O-])=C(C[N+]3(C)CCCC3)CS[C@H]12)c1csc(N)n1 | – | 0.12 (≈ 0.25 µM) | 0.12 (≈ 0.25 µM) | < 0.5 | 0.12 (≈ 0.25 µM) | 0.12 (≈ 0.25 µM) | 0.5 (≈ 1.04 µM) | 0.06 (≈ 0.125 µM) | – | 0.5 (≈ 1.04 µM) | 0.12 (≈ 0.25 µM) | 0.12 (≈ 0.25 µM) | 0.12 (≈ 0.25 µM) | 0.12 (≈ 0.25 µM) | 0.12 (≈ 0.25 µM) | 0.5 (≈ 1.04 µM) | 0.12 (≈ 0.25 µM) | 0.5 (≈ 1.04 µM) | 0.12 (≈ 0.25 µM) | 0.5 (≈ 1.04 µM) | MIC (Escherichia coli [34]): 0.5 µg/mL (≈ 1.04 µM); MIC (Escherichia coli [36]): 0.03 µg/mL (≈ 0.0624 µM); MIC (Klebsiella pneumoniae [29]): > 512 µg/mL
